Tests used:
[1] = molecular target: Galanin receptor type 2 (Homo sapiens) (UniProt O43603); assay: Inhibition of human galanin receptor 2 at 10 uM by radioligand binding assay
Summary of the method: (§1)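 Outsourced broad receptor-screening panel of 78 targets, each tested at a single 10 uM concentration; read-out is percent inhibition. Detailed conditions are given only in the Supporting Information.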

Rattus norvegicus [2] = organism: Rattus norvegicus; assay: Inhibition of rat central type benzodiazepine receptor at 10 uM by radioligand binding assay
Summary of the method: (§2)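 Single-concentration screen at 10 uM in a commercial 78-receptor panel run by CEREP; results are given as % inhibition.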

P2X purinoceptor 2 = P2X purinoceptor 2 (Homo sapiens, UniProt Q9UBL9); assay: Inhibition of P2X2R (unknown origin)
Sequence of P2X purinoceptor 2 (Q9UBL9 whole entry): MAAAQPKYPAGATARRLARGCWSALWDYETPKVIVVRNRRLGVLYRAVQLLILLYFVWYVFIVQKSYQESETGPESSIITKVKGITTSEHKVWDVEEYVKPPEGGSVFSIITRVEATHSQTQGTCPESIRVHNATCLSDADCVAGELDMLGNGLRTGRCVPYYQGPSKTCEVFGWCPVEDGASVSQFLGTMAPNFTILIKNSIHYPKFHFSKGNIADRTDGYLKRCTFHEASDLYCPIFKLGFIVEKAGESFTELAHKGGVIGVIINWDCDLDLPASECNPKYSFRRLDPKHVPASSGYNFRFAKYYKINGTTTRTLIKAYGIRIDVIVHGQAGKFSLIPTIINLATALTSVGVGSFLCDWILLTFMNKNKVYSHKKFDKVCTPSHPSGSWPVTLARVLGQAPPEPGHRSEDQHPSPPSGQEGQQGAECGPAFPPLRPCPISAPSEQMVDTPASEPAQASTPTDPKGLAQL
Summary of the method: (§3)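 Selectivity at other P2X receptor subtypes, read as IC50 in a FLIPR Ca2+ flux assay.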

[3] = molecular target: Mu-type opioid receptor (Homo sapiens) (UniProt P35372); assay: Inhibition of human mu opioid receptor at 10 uM by radioligand binding assay; summary of the method: as §1
[4] = molecular target: Melanocortin receptor 4 (Homo sapiens) (UniProt P32245); assay: Inhibition of human MC4 receptor at 10 uM
Summary of the method: (§4)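 Commercial receptor scan across a 78-target panel, with percent inhibition measured at a test concentration of 10 uM.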

Plasma = assay: Metabolic stability in human plasma at 10 uM after 4 hrs by LC/MS/MS analysis; format: ADME, cell-free
[5] = molecular target: Galanin receptor type 1 (Homo sapiens) (UniProt P47211); assay: Inhibition of human galanin receptor 1 at 10 uM by radioligand binding assay; summary of the method: as §1
Sequence of Galanin receptor type 1 (Homo sapiens) (P47211 whole entry): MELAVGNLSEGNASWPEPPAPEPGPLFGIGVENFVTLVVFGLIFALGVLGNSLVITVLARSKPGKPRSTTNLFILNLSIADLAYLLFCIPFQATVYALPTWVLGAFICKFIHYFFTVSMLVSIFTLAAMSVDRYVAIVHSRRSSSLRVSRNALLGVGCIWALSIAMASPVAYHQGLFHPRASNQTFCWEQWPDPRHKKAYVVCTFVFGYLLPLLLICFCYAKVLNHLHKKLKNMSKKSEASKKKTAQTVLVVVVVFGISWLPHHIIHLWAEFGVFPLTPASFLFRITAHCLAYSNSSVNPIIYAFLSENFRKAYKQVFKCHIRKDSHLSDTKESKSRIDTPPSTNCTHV

[6] = molecular target: Histamine H2 receptor (Homo sapiens) (UniProt P25021); assay: Inhibition of human histamine H2 receptor at 10 uM; summary of the method: as §1
Rattus norvegicus [7] = organism: Rattus norvegicus; assay: Inhibition of rat sigma receptor at 10 uM; summary of the method: as §2
[8] = molecular target: Glutamate NMDA receptor (Rattus norvegicus) (UniProt P35439+Q00959+Q00960+Q00961+Q62645+Q8VHN2+Q9R1M7); assay: Inhibition of rat NMDA receptor PCP binding site at 10 uM; format: protein-complex assay; summary of the method: as §1
[9] = molecular target: Melatonin receptor type 1A (Homo sapiens) (UniProt P48039); assay: Inhibition of human melatonin receptor type 1A at 10 uM; summary of the method: as §1
Sequence of Melatonin receptor type 1A (Homo sapiens) (P48039 whole entry): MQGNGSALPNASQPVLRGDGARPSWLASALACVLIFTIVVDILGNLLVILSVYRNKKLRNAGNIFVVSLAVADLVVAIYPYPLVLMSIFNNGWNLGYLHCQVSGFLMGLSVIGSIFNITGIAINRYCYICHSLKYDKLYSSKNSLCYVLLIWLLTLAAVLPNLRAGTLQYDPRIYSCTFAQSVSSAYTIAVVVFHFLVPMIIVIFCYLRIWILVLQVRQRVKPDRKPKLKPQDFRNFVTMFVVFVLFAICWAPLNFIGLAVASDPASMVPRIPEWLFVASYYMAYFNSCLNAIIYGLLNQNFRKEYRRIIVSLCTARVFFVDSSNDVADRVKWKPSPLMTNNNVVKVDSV

[10] = Binding affinity to Cytochrome P450 in human liver microsomes at 10 uM incubated for 30 mins; format: ADME; conditions: 0.5 h
Summary of the method: (§5)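 Covalent binding in rat and human liver microsomes, run both without and with NADPH.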

[11] = molecular target: Type-1 angiotensin II receptor (Homo sapiens) (UniProt P30556); assay: Inhibition of human angiotensin 2 receptor 1 at 10 uM; summary of the method: as §1
Sequence of Type-1 angiotensin II receptor (Homo sapiens) (P30556 whole entry): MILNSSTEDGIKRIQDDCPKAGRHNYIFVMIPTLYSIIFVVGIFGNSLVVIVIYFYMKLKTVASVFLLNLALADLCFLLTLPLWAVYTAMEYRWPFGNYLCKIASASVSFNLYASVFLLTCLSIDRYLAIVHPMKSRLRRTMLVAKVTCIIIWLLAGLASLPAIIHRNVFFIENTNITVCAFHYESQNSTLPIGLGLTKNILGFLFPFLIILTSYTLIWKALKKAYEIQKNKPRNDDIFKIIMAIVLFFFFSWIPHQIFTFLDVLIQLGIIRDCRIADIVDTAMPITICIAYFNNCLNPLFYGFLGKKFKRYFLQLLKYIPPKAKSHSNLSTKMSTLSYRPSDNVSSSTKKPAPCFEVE

[12] = molecular target: 5-hydroxytryptamine receptor 2C (Homo sapiens) (UniProt P28335); assay: Inhibition of human 5-HT2C receptor at 10 uM by radioligand binding assay; summary of the method: as §4
Sequence of 5-hydroxytryptamine receptor 2C (Homo sapiens) (P28335 whole entry): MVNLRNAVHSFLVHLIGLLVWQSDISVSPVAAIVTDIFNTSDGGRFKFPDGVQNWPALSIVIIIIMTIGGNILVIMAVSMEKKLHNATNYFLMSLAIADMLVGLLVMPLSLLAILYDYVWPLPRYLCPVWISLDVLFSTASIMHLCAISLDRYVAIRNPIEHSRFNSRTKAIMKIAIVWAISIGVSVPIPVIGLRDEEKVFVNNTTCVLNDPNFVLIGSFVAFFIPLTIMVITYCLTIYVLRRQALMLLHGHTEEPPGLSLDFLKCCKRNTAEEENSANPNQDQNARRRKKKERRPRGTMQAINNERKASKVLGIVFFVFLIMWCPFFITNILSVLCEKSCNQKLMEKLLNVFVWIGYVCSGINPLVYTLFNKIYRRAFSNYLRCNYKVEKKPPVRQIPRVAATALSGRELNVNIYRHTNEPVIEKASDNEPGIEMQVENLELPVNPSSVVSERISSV

Rattus norvegicus [13] = organism: Rattus norvegicus; assay: Inhibition of rat GABA receptor at 10 uM by radioligand binding assay; summary of the method: as §1
[14] = Binding affinity to Cytochrome P450 in rat liver microsomes at 10 uM incubated for 30 mins; format: ADME; conditions: 0.5 h; summary of the method: as §5
[15] = molecular target: Glucocorticoid receptor (Homo sapiens) (UniProt P04150); assay: Inhibition of human glucocorticoid receptor at 10 uM by radioligand binding assay; summary of the method: as §1
Sequence of Glucocorticoid receptor (Homo sapiens) (P04150 whole entry): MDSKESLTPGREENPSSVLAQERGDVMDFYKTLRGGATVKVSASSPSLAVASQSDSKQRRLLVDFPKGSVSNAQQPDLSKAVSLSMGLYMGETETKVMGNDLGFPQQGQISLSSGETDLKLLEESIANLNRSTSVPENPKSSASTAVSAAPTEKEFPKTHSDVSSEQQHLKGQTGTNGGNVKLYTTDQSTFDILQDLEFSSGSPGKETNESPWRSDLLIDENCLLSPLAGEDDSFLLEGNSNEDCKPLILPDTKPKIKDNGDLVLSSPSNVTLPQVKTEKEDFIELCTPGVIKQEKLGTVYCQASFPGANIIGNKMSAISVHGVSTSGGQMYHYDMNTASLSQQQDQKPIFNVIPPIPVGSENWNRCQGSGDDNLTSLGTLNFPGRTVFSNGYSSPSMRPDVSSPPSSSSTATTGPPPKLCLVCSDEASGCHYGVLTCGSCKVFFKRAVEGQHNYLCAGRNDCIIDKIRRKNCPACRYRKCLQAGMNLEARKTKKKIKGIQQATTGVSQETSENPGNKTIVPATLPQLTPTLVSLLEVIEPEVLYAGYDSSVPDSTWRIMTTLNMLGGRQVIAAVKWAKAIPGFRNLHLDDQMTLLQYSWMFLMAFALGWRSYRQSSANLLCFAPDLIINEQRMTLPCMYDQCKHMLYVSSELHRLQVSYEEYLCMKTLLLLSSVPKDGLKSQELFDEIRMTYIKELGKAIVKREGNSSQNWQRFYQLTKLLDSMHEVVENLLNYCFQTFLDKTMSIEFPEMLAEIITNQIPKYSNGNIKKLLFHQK

[16] = molecular target: Beta-2 adrenergic receptor (Homo sapiens) (UniProt P07550); assay: Inhibition of human beta2-adrenoceptor at 10 uM by radioligand binding assay; summary of the method: as §1
[17] = molecular target: Beta-1 adrenergic receptor (Homo sapiens) (UniProt P08588); assay: Inhibition of human beta1-adrenoceptor at 10 uM by radioligand binding assay; summary of the method: as §1
[18] = molecular target: Delta-type opioid receptor (Homo sapiens) (UniProt P41143); assay: Inhibition of human delta opioid receptor at 10 uM by radioligand binding assay; summary of the method: as §1
[19] = molecular target: Small conductance calcium-activated potassium channel (Rattus norvegicus) (UniProt P70604+P70606+P70605); assay: Inhibition of rat small conductance calcium-activated potassium channel at 10 uM by radioligand binding assay; format: protein assay; summary of the method: as §2
[20] = molecular target: Neuropeptide Y receptor type 2 (Homo sapiens) (UniProt P49146); assay: Inhibition of human neuropeptide Y2 receptor at 10 uM by radioligand binding assay; summary of the method: as §1
Sequence of Neuropeptide Y receptor type 2 (Homo sapiens) (P49146 whole entry): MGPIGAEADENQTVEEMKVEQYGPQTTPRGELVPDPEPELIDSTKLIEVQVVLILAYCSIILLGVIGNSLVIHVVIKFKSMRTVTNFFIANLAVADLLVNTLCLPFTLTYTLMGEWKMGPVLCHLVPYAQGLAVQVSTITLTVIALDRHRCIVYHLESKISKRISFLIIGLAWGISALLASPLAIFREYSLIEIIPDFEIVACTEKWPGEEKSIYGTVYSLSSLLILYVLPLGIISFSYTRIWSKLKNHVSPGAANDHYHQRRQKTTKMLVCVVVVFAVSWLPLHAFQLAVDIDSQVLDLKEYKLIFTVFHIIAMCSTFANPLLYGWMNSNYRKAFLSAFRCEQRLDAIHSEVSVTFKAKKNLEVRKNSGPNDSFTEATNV

P2X purinoceptor 5 = P2X purinoceptor 5 (Homo sapiens, UniProt Q93086); assay: Inhibition of P2X5R (unknown origin); summary of the method: as §3
[21] = molecular target: Muscarinic acetylcholine receptor M5 (Homo sapiens) (UniProt P08912); assay: Inhibition of human muscarinic M5 receptor at 10 uM; summary of the method: as §1
[22] = molecular target: D(3) dopamine receptor (Homo sapiens) (UniProt P35462); assay: Inhibition of human dopamine D3 receptor at 10 uM; summary of the method: as §1
Sequence of D(3) dopamine receptor (Homo sapiens) (P35462 whole entry): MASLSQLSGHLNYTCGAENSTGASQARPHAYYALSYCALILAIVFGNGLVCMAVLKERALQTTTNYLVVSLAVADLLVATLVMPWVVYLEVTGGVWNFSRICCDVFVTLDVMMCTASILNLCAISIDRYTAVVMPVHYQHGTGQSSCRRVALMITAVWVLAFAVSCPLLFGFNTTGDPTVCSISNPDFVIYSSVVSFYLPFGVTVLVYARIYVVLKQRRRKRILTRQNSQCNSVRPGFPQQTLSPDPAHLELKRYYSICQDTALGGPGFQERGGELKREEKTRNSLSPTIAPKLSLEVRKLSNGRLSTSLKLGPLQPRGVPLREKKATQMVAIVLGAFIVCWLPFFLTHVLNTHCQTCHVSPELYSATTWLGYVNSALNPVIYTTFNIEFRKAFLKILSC

[23] = molecular target: C-X-C chemokine receptor type 2 (Homo sapiens) (UniProt P25025); assay: Inhibition of human CXCR2 at 10 uM by radioligand binding assay; summary of the method: as §4
[24] = molecular target: B2 bradykinin receptor (Homo sapiens) (UniProt P30411); assay: Inhibition of human bradykinin 2 receptor at 10 uM by radioligand binding assay; summary of the method: as §1
[25] = molecular target: Prostacyclin receptor (Homo sapiens) (UniProt P43119); assay: Inhibition of human PGI2 receptor at 10 uM by radioligand binding assay; summary of the method: as §1
Sequence of Prostacyclin receptor (Homo sapiens) (P43119 whole entry): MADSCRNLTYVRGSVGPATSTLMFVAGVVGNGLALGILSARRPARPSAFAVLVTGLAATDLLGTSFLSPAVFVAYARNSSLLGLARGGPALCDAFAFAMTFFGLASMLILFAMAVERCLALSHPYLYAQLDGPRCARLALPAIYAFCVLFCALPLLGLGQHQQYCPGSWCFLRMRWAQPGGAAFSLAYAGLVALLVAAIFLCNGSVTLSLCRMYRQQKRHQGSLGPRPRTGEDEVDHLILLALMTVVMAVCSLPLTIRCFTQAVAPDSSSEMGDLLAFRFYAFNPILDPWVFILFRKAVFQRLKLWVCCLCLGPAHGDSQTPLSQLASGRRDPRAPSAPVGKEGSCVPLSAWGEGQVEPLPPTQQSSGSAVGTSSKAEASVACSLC

[26] = molecular target: Sodium-dependent serotonin transporter (Homo sapiens) (UniProt P31645); assay: Inhibition of human 5-HT transporter at 10 uM; summary of the method: as §4
Sequence of Sodium-dependent serotonin transporter (Homo sapiens) (P31645 whole entry, looked up): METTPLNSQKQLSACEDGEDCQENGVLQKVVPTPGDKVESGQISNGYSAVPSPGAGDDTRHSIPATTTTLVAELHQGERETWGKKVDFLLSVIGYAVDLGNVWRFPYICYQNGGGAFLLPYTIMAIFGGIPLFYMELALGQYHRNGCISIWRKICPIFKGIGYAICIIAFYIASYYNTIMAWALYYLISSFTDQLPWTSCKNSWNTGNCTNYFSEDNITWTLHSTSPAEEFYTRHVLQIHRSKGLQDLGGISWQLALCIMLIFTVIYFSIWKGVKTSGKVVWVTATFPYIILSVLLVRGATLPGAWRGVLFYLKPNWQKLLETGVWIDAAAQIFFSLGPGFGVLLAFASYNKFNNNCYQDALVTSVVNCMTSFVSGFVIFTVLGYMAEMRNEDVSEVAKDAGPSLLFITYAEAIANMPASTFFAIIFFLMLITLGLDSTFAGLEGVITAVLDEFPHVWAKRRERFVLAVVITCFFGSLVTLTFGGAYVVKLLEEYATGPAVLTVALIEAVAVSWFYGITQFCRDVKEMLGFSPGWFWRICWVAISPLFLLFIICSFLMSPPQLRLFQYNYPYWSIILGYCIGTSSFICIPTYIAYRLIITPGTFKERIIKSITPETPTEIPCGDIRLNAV

Rattus norvegicus [27] = organism: Rattus norvegicus; assay: Inhibition of rat Voltage-gated potassium channel at 10 uM; summary of the method: as §1
[28] = molecular target: 5-hydroxytryptamine receptor 5A (Homo sapiens) (UniProt P47898); assay: Inhibition of human 5-HT5A receptor at 10 uM by radioligand binding assay; summary of the method: as §4
[29] = molecular target: C-C chemokine receptor type 1 (Homo sapiens) (UniProt P32246); assay: Inhibition of human CCR1 at 10 uM by radioligand binding assay; summary of the method: as §4
Sequence of C-C chemokine receptor type 1 (Homo sapiens) (P32246 whole entry): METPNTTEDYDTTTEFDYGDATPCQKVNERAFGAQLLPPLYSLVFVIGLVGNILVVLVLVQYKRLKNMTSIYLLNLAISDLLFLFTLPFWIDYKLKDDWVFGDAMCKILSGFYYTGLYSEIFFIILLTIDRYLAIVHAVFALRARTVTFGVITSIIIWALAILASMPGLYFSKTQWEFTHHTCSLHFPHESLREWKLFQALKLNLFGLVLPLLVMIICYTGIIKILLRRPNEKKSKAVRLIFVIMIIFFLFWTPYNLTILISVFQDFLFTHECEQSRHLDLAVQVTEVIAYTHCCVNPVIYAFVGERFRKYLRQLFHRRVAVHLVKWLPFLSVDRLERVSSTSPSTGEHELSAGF

Rattus norvegicus [30] = assay: Dose normalized AUC in rat at 2 mg/kg, po administered as single dose; format: ADME, organism-based; conditions: in vivo
Summary of the method: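 Single-dose rat PK: iv at 0.5 mg/kg and po at 2 mg/kg. n ≥ 2 animals per time point. Oral AUC normalized to dose; clearance, Vdss and half-life taken from the iv arm.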

[31] = molecular target: D(1B) dopamine receptor (Homo sapiens) (UniProt P21918); assay: Inhibition of human dopamine D5 receptor at 10 uM; summary of the method: as §1
[32] = molecular target: Neuropeptide Y receptor type 1 (Homo sapiens) (UniProt P25929); assay: Inhibition of human neuropeptide Y1 receptor at 10 uM by radioligand binding assay; summary of the method: as §1

Which inhibition [1] does the source give for `Cc1cc(Cl)c(OCCO)cc1NC(=O)C1=CNC(=O)C[C@H]1c1ccc(F)cc1` here?
The inhibition was under 30%.

What about the inhibition (Rattus norvegicus [2]) of the same compound?
Its inhibition is under 30%.

And the IC50 (P2X purinoceptor 2)?
The IC50 was over 10 µM.

And the inhibition [3]?
The inhibition was under 30%.

And the inhibition [4]?
Its inhibition is under 30%.

And the Stability (Plasma)?
Its Stability is “Stable”.

And the inhibition [5]?
The inhibition was under 30%.

What about the inhibition [6] of the same compound?
The inhibition was under 30%.

And the inhibition (Rattus norvegicus [7])?
Its inhibition is under 30%.

And the inhibition [8]?
The inhibition was under 30%.

What about the inhibition [9] of the same compound?
The inhibition was under 30%.

What about the PB [10] of the same compound?
Its PB is “Not Active”.

What about the inhibition [11] of the same compound?
The inhibition was under 30%.

And the inhibition [12]?
The inhibition was under 30%.

What about the inhibition (Rattus norvegicus [13]) of the same compound?
The inhibition was under 30%.

And the PB [14]?
Its PB is “Not Active”.

What about the inhibition [15] of the same compound?
Its inhibition is under 30%.

And the inhibition [16]?
The inhibition was under 30%.

What about the inhibition [17] of the same compound?
Its inhibition is under 30%.

What about the inhibition [18] of the same compound?
Its inhibition is under 30%.

What about the inhibition [19] of the same compound?
The inhibition was under 30%.

And the inhibition [20]?
The inhibition was under 30%.

What about the IC50 (P2X purinoceptor 5) of the same compound?
The IC50 was over 10 µM.

What about the inhibition [21] of the same compound?
Its inhibition is under 30%.

And the inhibition [22]?
Its inhibition is under 30%.

And the inhibition [23]?
The inhibition was under 30%.

And the inhibition [24]?
Its inhibition is under 30%.

And the inhibition [25]?
The inhibition was under 30%.

What about the inhibition [26] of the same compound?
Its inhibition is under 30%.

What about the inhibition (Rattus norvegicus [27]) of the same compound?
Its inhibition is under 30%.

What about the inhibition [28] of the same compound?
Its inhibition is under 30%.

And the inhibition [29]?
Its inhibition is under 30%.

And the AUC/dose (Rattus norvegicus [30])?
The AUC/dose was 1550 ng·h/mL/mg/kg.

What about the inhibition [31] of the same compound?
Its inhibition is under 30%.

And the inhibition [32]?
Its inhibition is under 30%.

Reference: ChEMBL document CHEMBL3739255, “Novel Series of Dihydropyridinone P2X7 Receptor Antagonists” (J Med Chem, 2015)
